Most compounds without a hit are left out; they make up all but 4.8% or so of the library.
ERb coact inh – blocks coactivator binding to human estrogen receptor beta | Q92731 | TR-FRET ER-beta LBD / SRC1-Cy5 peptide binding; receptor agonist-loaded with 1 µM estradiol | actives 1.3% (n = 86,000) | inhibition, % at 25.6 µM;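 active = compounds whose percent inhibition of the receptor-coactivator binding signal exceeds about 50% in the single-dose screen, limit read from the data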;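 note: 0% = receptor plus peptide wells without compound and 100% = peptide-only wells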
ERa SRC1 inh – ER-alpha (human) coactivator binding inhibition; TR-FRET ER-alpha LBD / SRC-1 peptide, estradiol-bound; inhibition, % at 25.6 µM; actives 1.7% (n = 86,000); AID 629; in the data active = inhibition above about 50%;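 note: 0% = receptor plus peptide control and 100% = peptide only without receptor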
ERa SRC1 pot – enhances coactivator binding to human estrogen receptor alpha. P03372. actives 1.3% (n = 86,000). TR-FRET ERalpha-LBD/SRC-Cy5 coactivator binding, 2 h; 100 = basal binding, no effect. coactivator binding (% of control), % at 25.6 µM; in the data active = activity above about 200%;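 note: binding measured in presence of low estradiol as agonist stimulus; 0% = peptide alone without receptor and 100% = receptor with peptide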
Pyk2 oligo antag – antagonists of human Pyk2 oligomerization; Q293 cells, Pyk2 FERM NanoBiT luminescence; stronger effect = lower value; z-score (the deposit names both 25 µM and 10 µM); actives 0.83% (n = 99,000);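 active = Z-score of -3 or lower, scaled per plate to the spread of control and sample wells; inactive = z-score above -3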;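 note: negative z-score means lost luminescence so less FERM oligomerization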
Target sequence (Q14289 whole entry, looked up): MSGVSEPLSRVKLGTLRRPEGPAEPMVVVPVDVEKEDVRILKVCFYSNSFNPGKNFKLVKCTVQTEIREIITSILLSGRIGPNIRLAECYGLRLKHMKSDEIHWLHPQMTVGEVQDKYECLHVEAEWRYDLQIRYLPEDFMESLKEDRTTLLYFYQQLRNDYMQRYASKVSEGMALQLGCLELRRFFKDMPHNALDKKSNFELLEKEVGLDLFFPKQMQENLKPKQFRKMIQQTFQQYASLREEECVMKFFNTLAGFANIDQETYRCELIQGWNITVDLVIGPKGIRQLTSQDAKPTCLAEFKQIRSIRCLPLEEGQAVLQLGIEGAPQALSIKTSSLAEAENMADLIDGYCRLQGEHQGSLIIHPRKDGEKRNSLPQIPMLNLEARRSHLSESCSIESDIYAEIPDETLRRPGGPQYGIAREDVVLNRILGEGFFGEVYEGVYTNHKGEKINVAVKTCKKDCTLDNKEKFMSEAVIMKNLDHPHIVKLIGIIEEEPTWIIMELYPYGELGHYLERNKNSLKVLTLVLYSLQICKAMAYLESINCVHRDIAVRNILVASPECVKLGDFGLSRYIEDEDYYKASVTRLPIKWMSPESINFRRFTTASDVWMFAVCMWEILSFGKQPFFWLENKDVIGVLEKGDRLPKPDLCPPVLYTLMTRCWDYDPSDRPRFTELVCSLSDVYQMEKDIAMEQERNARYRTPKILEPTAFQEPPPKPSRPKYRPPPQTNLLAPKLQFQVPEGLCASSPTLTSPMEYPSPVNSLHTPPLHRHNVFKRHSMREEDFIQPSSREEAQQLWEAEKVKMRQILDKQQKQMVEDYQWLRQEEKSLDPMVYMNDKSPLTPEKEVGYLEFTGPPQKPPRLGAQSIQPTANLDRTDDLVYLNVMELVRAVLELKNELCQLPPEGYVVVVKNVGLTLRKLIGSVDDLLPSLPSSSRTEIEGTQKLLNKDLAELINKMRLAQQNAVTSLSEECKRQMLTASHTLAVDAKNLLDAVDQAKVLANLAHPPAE
SF1 activator – activators of human nuclear receptor SF-1. Q13285. CHO-K1 Gal4-SF-1 LBD luciferase reporter; % increase over DMSO SF-1-specific signal. activation, % at 10 µM. actives 1.9% (n = 65,000). AID 522;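 active = activation above the mean activation of all tested compounds plus 3 SD, cut at about 50% in these data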
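material = CHO-K1 cells with Gal4–hSF-1 LBD chimera plus Gal4-driven luciferase | compound = 10 µM single point, 1% DMSO | incubation = 20 h compound exposure at 37 °C after 1 h cell settling | measured by = SteadyLite luciferase luminescence | evaluation = percent activation relative to DMSO median and mock-transfected background | control set = DMSO negative control and −SF1 background wells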
RORA act – RORA (human) activation; P35398; CHO-K1 Gal4-RORA LBD luciferase reporter, luminescence; percent increase over mock-subtracted basal signal; activation, % at 10 µM; actives 1.5% (n = 65,000); AID 560;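 active = activation above the mean of all tested compounds plus 3 SD, cut at about 49% in these data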;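 note: 0% = DMSO-treated RORA cells and 100% = added signal equal to DMSO minus mock-transfected cells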
* marks the source's active call; other numbers are inactive results; . = not tested or not shown; [ ] = dose if it differs, or a comment.

SMILES | ERb coact inh | ERa SRC1 inh | ERa SRC1 pot | Pyk2 oligo antag | SF1 activator | RORA act
O=C(CSc1nnnn1-c1ccccc1)Nc1ccc(N2CCOCC2)c(Cl)c1 | -9 | -7 | 110 | -1.7 | 13 | -4
Clc1cccc2sc(N3CCCCC3)nc12 | . | . | . | 1.1 | 48 | 13
COc1ccccc1N1CCN(c2ncnc3c2oc2ccccc23)CC1 | 1 | -7 | 119 | 1.1 | 43 | 56*
Cn1c(C(=O)OC(C(=O)NC2CCCC2)c2ccncc2)cc2sccc21 (configuration not stated) | 25 | 18 | 90 | -1.3 | 2 | -26
NC(=O)SC/C(=N\S(=O)(=O)c1ccccc1)Nc1ccccc1 | 97*[fluorescence artefact?] | 0 | 97 | 1.5 | -5 | -2
CCOC(=O)C1CCCN(S(=O)(=O)c2cccc3cccnc23)C1 (configuration not stated) | -1 | 3 | 100 | 0.26 | 2 | 6
CCC1=NC(c2ccccc2OC)N(O)C1(C)C (configuration not stated) | -1 | 1 | 93 | 1.9 | 5 | 2
Cc1noc(C(=O)Nc2ccc3c(c2)OCO3)c1Cl | 11 | -2 | 105 | . | 61* | 65*
COc1ccc(CCN(C(=O)c2cccc(F)c2)C2CC(=O)N(c3ccc(OC)cc3)C2=O)cc1 (configuration not stated) | . | . | . | -1.4 | . | .
COc1ccc(C(=O)CSc2nnc(C3CCCCC3)n2N)c(OC)c1 | 18 | 68* | 64 | -2.2 | 13 | -15
Cc1ccc(S(=O)(=O)N2C(=O)C(c3ccccc3)SC2=Nc2ccccc2)cc1 (configuration not stated) | . | . | . | -0.01 | . | .
N#Cc1ccccc1Sc1ccccc1C(=O)Nc1ccc(Br)cc1 | . | . | . | -3.5* | . | .
CCOc1ccc2nc(SCC(=O)c3ccc(C)s3)sc2c1 | 0 | 22 | 221* | 0.72 | . | .
CSc1ccc(Cl)c(C(=O)OCC(=O)NCc2ccco2)c1 | 47 | 52*[fluorescence artefact?] | 142 | 2 | -12 | -4
O=C(Nc1ccccc1)Nc1ccc(C(=O)N2CCOCC2)cc1 | 0 | 2 | 112 | -0.54 | . | .
O=C(NNC(=O)c1ccc(SCC2CCCO2)c([N+](=O)[O-])c1)c1ccc(Cl)c([N+](=O)[O-])c1 (configuration not stated) | 18 | 51* | 62 | 0.13 | . | .
O=C(Nc1nnc(-c2ccc3c(c2)CCCC3)o1)c1ccccc1 | -4 | 2 | 89 | . | . | .
CCOc1cccc(C(=O)Nc2ccc3oc(Cc4ccc(Cl)cc4)nc3c2)c1 | -1 | -8 | 100 | 0.87 | . | .
O=C(COC(=O)c1cncc(Br)c1)NCc1ccco1 | 50*[fluorescence artefact?] | 60*[fluorescence artefact?] | 110 | 0.51 | 2 | -6
Cc1ccc(CSCC(=O)N/N=C/c2sccc2C)cc1 | . | . | . | 2.2 | . | .
CN(C)c1ccc(-c2ccccc2)nn1 | 5 | 4 | 143 | 0.99 | 26 | 56*
Cc1nc(NCc2ccco2)c2c(C)c(C)sc2n1 | -4 | 2 | 111 | 0.9 | . | .
COc1ccc(NC(=O)C2CCCN(S(=O)(=O)c3ccc4c(c3)oc(=O)n4C)C2)c(OC)c1 (configuration not stated) | 0 | -4 | 122 | . | . | .
CCOC(=O)Cc1csc(NC(=O)CCCN2C(=O)c3ccccc3C2=O)n1 | -13 | 3 | 109 | 1.1 | . | .
Cc1nnc(NC(=O)CCC(=O)NCc2ccco2)s1 | -9 | -10 | 109 | 0.67 | -3 | -25
SMILES | ERb coact inh | ERa SRC1 inh | ERa SRC1 pot | Pyk2 oligo antag | SF1 activator | RORA act
O=C(Nc1ccc(-c2nc3cccnc3s2)cc1)c1ccco1 | 41 | 56*[fluorescence artefact?] | 156 | . | 14 | 25
Cc1nc2c3cnn(-c4ccc(C)c(C)c4)c3ncn2n1 | -19 | -11 | 119 | -0.49 | 65* | 44
COC(=O)c1ccccc1NC(=O)c1noc2c1CCCC2 | -6 | -6 | 114 | -0.76 | 6 | 41
CCOC(=O)c1cnn2c(C)cc(-c3ccc(F)cc3)nc12 | -7 | 5 | 141 | 0.82 | 28 | 68*
Cc1cc(C)cc(OCc2nnc(SCC(=O)N3CCN(c4ccccc4)CC3)o2)c1 | 8 | 11 | 89 | 1.1 | 0 | -1
COc1ccc2c(c1)Cc1sc(NC(=O)c3ccco3)nc1-2 | 6 | 9 | 116 | 0.81 | . | .
CC(=O)c1oc2ccccc2c1N | 6 | -6 | 110 | 0.56 | 11 | -8
CN(C)c1ccc(/C=C2\SC(=S)N(Nc3ncc(C(F)(F)F)cc3Cl)C2=O)cc1 | -11 | -8 | 117 | -3.4* | . | .
CCNc1nnc(-c2ccccc2OC)s1 | 73*[fluorescence artefact?] | 6 | 73 | . | -3 | -1
O=C(Nc1ccc2oc(-c3ccccc3Cl)nc2c1)c1ncn[nH]1 | 50*[fluorescence artefact?] | 67*[fluorescence artefact?] | 224*[fluorescence artefact?] | -1.3 | 76* | 62*
Cc1nnc2sc(-c3ccc(NC(=O)c4ccc(-c5ccc(Br)cc5)o4)cc3)nn12 | 48 | 69* | 122 | . | 13 | 10
C/C(=N\NS(=O)(=O)c1ccc(C)cc1)c1ccc(C)s1 | -2 | -3 | 136 | -0.34 | . | .
O=C(Nc1ccon1)c1cc2c(s1)CCCCCC2 | -5 | -3 | 91 | -1.3 | 82* | 45
COc1ccc(CCCNC(=O)CC#N)cc1OC | -5 | -8 | 114 | 0.31 | -4 | -35
CC(C)C(NC(=O)c1ccccc1NC(=O)c1ccco1)C(=O)O (configuration not stated) | -1 | -1 | 103 | -0.34 | 14 | -12
CCOc1ccccc1N1CSC2=C(C#N)C(c3c(OC)ccc4ccccc34)CC(=O)N2C1 (configuration not stated) | 17 | -2 | 376* | . | 17 | -15
COc1ccc(C)cc1-n1nnnc1SCC(=O)c1ccc2c(c1)OCCO2 | 25 | 10 | 233* | -1.1 | -5 | -4
Cn1cccc1CNC(=O)Nc1ccc(Cl)cc1 | -8 | -10 | 96 | -0.22 | 54* | 16
O=S(=O)(c1cccc(-c2cn3cccnc3n2)c1)N1CCCCCC1 | 32 | 58* | 124 | 0.08 | 10 | 6
N#Cc1ccccc1NC(=O)c1ccc(-c2ccccc2Cl)o1 | -15 | -9 | 152 | 1.4 | 6 | 22
CCc1cc2c(=O)n(CC)c(SC(C)C(=O)Nc3c(C)n(C)n(-c4ccccc4)c3=O)nc2s1 (configuration not stated) | 55* | 1 | 98 | 1.1 | . | .
COc1cccc(C(=O)NC(C)C(c2cccs2)N2CCN(C)CC2)c1 (configuration not stated) | 67*[fluorescence artefact?] | -32 | 115 | 0.99 | 13 | -12
COc1ccc(CSCC(=O)N/N=C/c2ccc(OCC(=O)NCc3ccco3)cc2)cc1 | . | . | . | -0.19 | . | .
O=C1N(CCCCN2C(=O)C3(OCCO3)c3ccccc32)c2ccccc2C12OCCO2 | 2 | 4 | 102 | 0.05 | 4 | 3
O=C(Nc1ccccc1N1CCOCC1)c1ccc([N+](=O)[O-])cc1 | . | . | . | 2.5 | . | .

Bioassay records as filed in PubChem.
